From ChEMBL document CHEMBL1145341, “Synthesis and biological evaluation of bisindenoisoquinolines as topoisomerase I inhibitors” (2006) come the findings set out here.

Activity calls are given as the source filed them. No cut-off for these calls is given here. Some results are limits rather than exact numbers.

Test [1] concerns Panel (12 tumour cell lines). Kind of test: Net cell kill in ip dosed mouse implanted with 12 human tumor cell lines. It counts as functional, organism-based.
For a further test, the system named is UACC-62. Kind of test: Antiproliferative activity against human UACC62 cell line. The class given is functional.
A further test relates to DU-145. Kind of test: Antiproliferative activity against human DU145 cell line. It counts as functional.
In another test the test system is MDA-MB-435. Kind of test: Antiproliferative activity against human MDA-MB-435 cell line. The class given is functional.
The test system of another test is OVCAR-3. Kind of test: Antiproliferative activity against human OVCAR-3 cell line. It counts as functional.
The subject of the next test is HOP-62. Briefly: Antiproliferative activity against human HOP62 cell line. The class given is functional.
A further test relates to HCT-116. Briefly: Antiproliferative activity against human HCT116 cell line. It counts as functional.
Test [2] deals with T1, DNA topoisomerase 1 (Homo sapiens) (UniProt P11387).
T1 sequence (whole entry): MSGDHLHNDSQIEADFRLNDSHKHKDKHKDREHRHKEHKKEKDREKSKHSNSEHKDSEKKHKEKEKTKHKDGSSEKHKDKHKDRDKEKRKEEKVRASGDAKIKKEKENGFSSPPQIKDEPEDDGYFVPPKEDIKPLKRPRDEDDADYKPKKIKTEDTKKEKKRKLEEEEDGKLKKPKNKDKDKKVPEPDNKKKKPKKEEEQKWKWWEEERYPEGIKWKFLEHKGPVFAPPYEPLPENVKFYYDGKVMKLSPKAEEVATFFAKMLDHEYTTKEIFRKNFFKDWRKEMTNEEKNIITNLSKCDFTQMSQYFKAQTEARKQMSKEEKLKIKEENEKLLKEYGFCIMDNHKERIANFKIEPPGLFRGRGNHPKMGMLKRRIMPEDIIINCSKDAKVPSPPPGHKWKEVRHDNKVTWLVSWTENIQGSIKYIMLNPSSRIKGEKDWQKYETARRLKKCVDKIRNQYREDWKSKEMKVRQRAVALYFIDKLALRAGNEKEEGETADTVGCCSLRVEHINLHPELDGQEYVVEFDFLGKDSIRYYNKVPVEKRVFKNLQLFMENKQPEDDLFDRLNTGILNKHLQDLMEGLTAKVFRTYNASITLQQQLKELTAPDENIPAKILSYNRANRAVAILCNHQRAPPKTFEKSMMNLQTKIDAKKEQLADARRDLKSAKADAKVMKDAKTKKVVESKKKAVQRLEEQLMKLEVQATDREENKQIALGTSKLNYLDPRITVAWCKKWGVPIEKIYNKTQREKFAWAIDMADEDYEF
Briefly: Inhibition of human recombinant Top1-mediated DNA cleavage upto 10 uM. An outline of the steps:
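Baculovirus-purified human recombinant Top1. Substrate: 161 bp PvuII/HindIII fragment of pBluescript SK(-), 3′-end labeled with [α-32P]-dGTP by Klenow fill-in, about 50 000 dpm per reaction. Compounds up to 10 µM, 22 °C for 30 min; stopped with 0.5% SDS (final). Denaturing 16% polyacrylamide/7 M urea gels, phosphorimaging. Cleavage scored semiquantitatively (+ to ++++) against a reference indenoisoquinoline and 1 µM camptothecin.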

Another test concerns SF-539. Kind of test: Antiproliferative activity against human SF539 cell line. It counts as functional.
A further test has as its system SN12C. Kind of test: Antiproliferative activity against human SN12C cell line. It counts as functional.

Regarding `CC(=O)O[C@H]1C(=O)[C@@]2(C)[C@H]([C@H](OC(=O)c3ccccc3)[C@]3(O)C[C@H](OC(=O)[C@H](O)[C@@H](NC(=O)c4ccccc4)c4ccccc4)C(C)=C1C3(C)C)[C@]1(OC(C)=O)CO[C@@H]1C[C@@H]2O`, in [1], the result was Active.
In the case of `O=C1c2ccccc2-c2c1c1ccccc1c(=O)n2CCNCCNCCNCCn1c2c(c3ccccc3c1=O)C(=O)c1ccccc1-2`, the 50% growth inhibitory concentration (GI50) with UACC-62 was 269 nM; in the test with DU-145, 331 nM; in the test with MDA-MB-435 it was 1000 nM; with OVCAR-3, 1150 nM; in the test with HOP-62, 48 nM; in the test on HCT-116, 112 nM. Moreover, the GI50 in the test with SF-539 is 275 nM; in the test with SN12C, 17 nM. Moreover, in test [1], the result was inactive. Further, the result in test [2] was Active.
In the case of `CC(C)(C)OC(=O)N(CCCCN(CCCn1c2c(c3ccccc3c1=O)C(=O)c1ccccc1-2)C(=O)OC(C)(C)C)CCCn1c2c(c3ccccc3c1=O)C(=O)c1ccccc1-2`, the GI50 in the test with UACC-62 came out at 93300 nM; in the test on DU-145, 47900 nM; in the test on MDA-MB-435 it was 69200 nM; in the test on OVCAR-3, 69200 nM; in the test on HOP-62, 11000 nM; in the test on HCT-116, 1910 nM. The results for the GI50 with SF-539 and in the test on SN12C were 8130 nM and 36300 nM, respectively.
Take `CC(C)(C)OC(=O)N(CCCN(CCn1c2c(c3ccccc3c1=O)C(=O)c1ccccc1-2)C(=O)OC(C)(C)C)CCn1c2c(c3ccccc3c1=O)C(=O)c1ccccc1-2`: the GI50 with UACC-62 is more than 50100 nM; with DU-145, more than 50100 nM; with MDA-MB-435, more than 50100 nM; in the test on OVCAR-3, 21400 nM; with HOP-62 it was 22400 nM; with HCT-116, 22900 nM. For the same compound, the GI50 with SF-539 and with SN12C was more than 50100 nM each time.
For `O=C1c2ccccc2-c2c1c1ccccc1c(=O)n2CCCCNCCCn1c2c(c3ccccc3c1=O)C(=O)c1ccccc1-2`, the GI50 was 513 nM with UACC-62; 288 nM in the test with DU-145; 562 nM in the test on MDA-MB-435; 372 nM in the test with OVCAR-3; 28 nM in the test with HOP-62; 56 nM in the test with HCT-116. Besides, the GI50 in the test on SN12C came out at 132 nM.
Regarding `O=C1c2ccccc2-c2c1c1ccccc1c(=O)n2CCNCCn1c2c(c3ccccc3c1=O)C(=O)c1ccccc1-2`, the GI50 in the test with UACC-62, in the test on DU-145, with MDA-MB-435, in the test with OVCAR-3, with HOP-62 and with HCT-116 was more than 25100 nM in each case. The GI50 with SF-539 and with SN12C was more than 25100 nM each time.
Consider `CN(CCCn1c2c(c3ccccc3c1=O)C(=O)c1ccccc1-2)CCCn1c2c(c3ccccc3c1=O)C(=O)c1ccccc1-2`, for which the GI50 in the test with UACC-62 was 2000 nM; in the test on MDA-MB-435, 1550 nM; in the test with OVCAR-3, 1200 nM; in the test on SF-539, 1120 nM; in the test with SN12C, 589 nM.
Consider `NCCCn1c2c(c3ccccc3c1=O)C(=O)c1ccccc1-2`, for which the GI50 with UACC-62 was 260 nM; with DU-145, 220 nM; in the test on MDA-MB-435, 780 nM; with OVCAR-3, 1380 nM; with HOP-62, 200 nM; with HCT-116, 180 nM. The concentration for 50% growth inhibition (GI50) came out at 250 nM in the test on SF-539 and 160 nM with SN12C.
As for `O=C1c2ccccc2-c2c1c1ccccc1c(=O)n2CCNCCNCCNCCNCCn1c2c(c3ccccc3c1=O)C(=O)c1ccccc1-2`, the GI50 with DU-145 worked out at 85 nM; in the test with MDA-MB-435, 126 nM; in the test with OVCAR-3, 32 nM; in the test on HOP-62 it was 977 nM; in the test on HCT-116, 200 nM; in the test with SF-539, 12 nM.
With `O=C1c2ccccc2-c2c1c1ccccc1c(=O)n2CCCN1CCN(CCCn2c3c(c4ccccc4c2=O)C(=O)c2ccccc2-3)CC1`, the GI50 is more than 100000 nM with UACC-62; 24000 nM in the test with DU-145; more than 100000 nM in the test on MDA-MB-435; more than 100000 nM with OVCAR-3; 12900 nM in the test on HOP-62; 35500 nM with HCT-116. Further, the GI50 in the test with SF-539 was more than 100000 nM; in the test on SN12C it was 15500 nM.
As to `CC[C@@]1(O)C(=O)OCc2c1cc1n(c2=O)Cc2cc3ccccc3nc2-1` [CAMPTOTHECIN], the GI50 in the test with UACC-62 amounted to 10 nM; in the test on DU-145 it was 10 nM; in the test with MDA-MB-435, 40 nM; in the test with HOP-62, 10 nM; in the test on HCT-116, 30 nM; in the test on SF-539 it was 10 nM. Also, growth in the test with SN12C was halved (GI50) at 20 nM.
In the case of `O=C1c2ccccc2-c2c1c1ccccc1c(=O)n2CCNCCNCCn1c2c(c3ccccc3c1=O)C(=O)c1ccccc1-2`, the GI50 with UACC-62 was determined as 331 nM; with DU-145, 182 nM; in the test on MDA-MB-435 it was 1660 nM; with OVCAR-3, 1660 nM; in the test on HOP-62, 32 nM; with HCT-116, 29 nM. Besides, halving of growth with SN12C (GI50) required 178 nM.
With `COc1cc2c3c(n(CCCNCCCNCCCN)c(=O)c2cc1OC)-c1cc2c(cc1C3=O)OCO2`, the GI50 with UACC-62 is 44000 nM; in the test on DU-145 it was more than 100000 nM; with MDA-MB-435, 68000 nM; with OVCAR-3, 880 nM; in the test on HCT-116, 43000 nM; in the test on SF-539, more than 100000 nM. The GI50 in the test on SN12C was 33000 nM.
On to `COc1cc2c3c(n(CCCNCCCNCCCn4c5c(c6cc(OC)c(OC)cc6c4=O)C(=O)c4ccccc4-5)c(=O)c2cc1OC)-c1ccccc1C3=O`, for which the GI50 in the test with UACC-62 is 4270 nM; in the test on DU-145, 19500 nM; in the test with MDA-MB-435, 3980 nM; in the test on OVCAR-3 it was 9550 nM; in the test on HOP-62, 1510 nM; in the test with HCT-116 it was 331 nM. The GI50 came out at 4170 nM in the test with SF-539 and 240 nM in the test with SN12C.
On to `O=C1c2ccccc2-c2c1c1ccccc1c(=O)n2CCCNCCNCCCn1c2c(c3ccccc3c1=O)C(=O)c1ccccc1-2`, for which the GI50 is 52 nM with UACC-62; less than 10 nM in the test with DU-145; 933 nM in the test on MDA-MB-435; 1020 nM in the test on OVCAR-3; less than 10 nM in the test on HOP-62; less than 10 nM in the test with HCT-116. Moreover, in the test with SN12C, the GI50 was less than 10 nM. For the same compound, the result in test [2] was Active.
Take `O=C1c2ccccc2-c2c1c1ccccc1c(=O)n2CCCNCCCNCCCn1c2c(c3ccccc3c1=O)C(=O)c1ccccc1-2`: the GI50 in the test on UACC-62 was 42 nM; in the test on MDA-MB-435 it was 107 nM; in the test with OVCAR-3 it was 74 nM; in the test on HOP-62, less than 10 nM; with HCT-116, less than 10 nM; with SF-539 it was 11 nM. The compound also registered a GI50 in the test with SN12C of less than 10 nM. Also, the result in test [1] was inactive. For the same compound, the result in test [2] was Active.
Consider `COc1cc2c3c(n(CCNCCCNCCn4c5c(c6cc(OC)c(OC)cc6c4=O)C(=O)c4ccccc4-5)c(=O)c2cc1OC)-c1ccccc1C3=O`, for which the GI50 in the test on UACC-62 is 1230 nM; in the test on DU-145 it was 209 nM; in the test on MDA-MB-435 it was 813 nM; in the test with OVCAR-3, 269 nM; in the test with HOP-62, 68 nM; in the test on HCT-116 it was 45 nM. Further, the results for the GI50 with SF-539 and in the test with SN12C were 170 nM and 28 nM, respectively.
`CC(C)(C)OC(=O)N(CCCn1c2c(c3ccccc3c1=O)C(=O)c1ccccc1-2)CCN(CCCn1c2c(c3ccccc3c1=O)C(=O)c1ccccc1-2)C(=O)OC(C)(C)C`: the GI50 in the test with UACC-62 was 45700 nM; in the test on DU-145 it was more than 50100 nM; in the test on MDA-MB-435 it was more than 50100 nM; in the test on OVCAR-3 it was 13200 nM; in the test with HOP-62, 20000 nM; in the test with HCT-116 it was 14100 nM. In addition, the figures for the GI50 with SF-539 and in the test on SN12C were more than 50100 nM and 39800 nM, respectively.
On to `O=C1c2ccccc2-c2c1c1ccccc1c(=O)n2CCCNCCCn1c2c(c3ccccc3c1=O)C(=O)c1ccccc1-2`, for which the GI50 came to 6610 nM in the test with UACC-62; 1000 nM with DU-145; 8910 nM in the test on MDA-MB-435; 2950 nM in the test with OVCAR-3; 794 nM in the test on HOP-62; 550 nM with HCT-116. Also, the GI50 came out at 3630 nM in the test on SF-539 and 1550 nM in the test with SN12C.
Turning to `O=C1c2ccccc2-c2c1c1ccccc1c(=O)n2CCCNCCn1c2c(c3ccccc3c1=O)C(=O)c1ccccc1-2`, the GI50 worked out at 5010 nM with UACC-62; 1910 nM with DU-145; 2240 nM with MDA-MB-435; 8910 nM in the test with OVCAR-3; 977 nM in the test on HOP-62; 1050 nM in the test on HCT-116. Besides, the GI50 in the test on SF-539 came to 14500 nM; with SN12C, 11000 nM.
